This passage reports inhibition in vivo results from ChEMBL document CHEMBL1151773, “Synthesis and biological evaluation of amide derivatives of (5,6-dimethoxy-2,3-dihydro-1H-inden-1-yl)acetic acid as anti-inflammatory agents with reduced gastrointestinal ulcerogenecity” (Eur J Med Chem, 2008).

Each structure is given as a SMILES string.

What all share (format): functional
The subject of assay [1] is Mus musculus. In words: Analgesic activity in Swiss albino mouse assessed as inhibition of acetic acid-induced writhing at 100 mg/kg, po administered 60 mins before acetic acid challenge after 5 to 15 mins relative to control. In short, it runs like this:
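Female Swiss albino mice, 20±5 g, fasted overnight with free water access, dosed orally; 1 h later injected i.p. with 1% v/v acetic acid at 0.1 ml/10 g. Writhes (full hind-limb extension) counted for 15 min, starting 5 min after injection; only animals giving 20 or more writhes used. % inhibition = 100(1−Wt/Wc) vs control group mean; six animals per group.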
In general terms: Writhing tests count abdominal constrictions after an irritant is injected.

Assay [2] deals with Rattus norvegicus. Briefly: Antiinflammatory activity in Wistar rat assessed as inhibition of carrageenan-induced hind paw edema volume at 100 mg/kg, po administered 60 mins before carrageenan challenge after 24 hrs relative to control. In general terms: In the carrageenan paw model, swelling and tenderness develop within hours.
The test system of assay [3] is Rattus norvegicus. In words: Antiinflammatory activity in Wistar rat assessed as inhibition of carrageenan-induced hind paw edema volume at 100 mg/kg, po administered 60 mins before carrageenan challenge after 6 hrs relative to control.
Assay [4] concerns Rattus norvegicus. In words: Antiinflammatory activity in Wistar rat assessed as inhibition of carrageenan-induced hind paw edema volume at 100 mg/kg, po administered 60 mins before carrageenan challenge after 4 hrs relative to control.
For assay [5], the system named is Rattus norvegicus. In words: Antiinflammatory activity in Wistar rat assessed as inhibition of carrageenan-induced hind paw edema volume at 100 mg/kg, po administered 60 mins before carrageenan challenge after 3 hrs relative to control.
For assay [6], the system named is Rattus norvegicus. Briefly: Antiinflammatory activity in Wistar rat assessed as inhibition of carrageenan-induced hind paw edema volume at 100 mg/kg, po administered 60 mins before carrageenan challenge after 1 hr relative to control.
Assay [7] has as its system Rattus norvegicus. In words: Antiinflammatory activity in Wistar rat assessed as inhibition of carrageenan-induced hind paw edema volume at 100 mg/kg, po administered 60 mins before carrageenan challenge after 2 hrs relative to control.

The inhibition in vivo is the change of the read-out against control, counted positive when it falls. With `CCCNC(=O)CC1CCc2cc(OC)c(OC)cc21` (configuration not stated), the inhibition in vivo at 100 mg/kg in assay [1] came out at 26.9%; in assay [2], 26.7%; in assay [3] it was 22.2%; in assay [4] it was 26.6%; in assay [5], 29%; in assay [6] it was 18.8%. Besides, in assay [7], the inhibition in vivo at 100 mg/kg was found to be 28%.

`COc1cc2c(cc1OC)C(CC(=O)N1CCCC1)CC2` (configuration not stated): the inhibition in vivo at 100 mg/kg amounted to 19.2% in assay [1]; 33.3% in assay [2]; 22.2% in assay [3]; 24.2% in assay [4]; 26.1% in assay [5]; 4.69% in assay [6]. In addition, the inhibition in vivo at 100 mg/kg in assay [7] came out at 20%.

Regarding `COc1cc2c(cc1OC)C(CC(=O)NC1CCCC1)CC2` (configuration not stated), the inhibition in vivo at 100 mg/kg in assay [1] worked out at 37%; in assay [2] it was 46.7%; in assay [3] it was 40.7%; in assay [4], 45.3%; in assay [5], 43.5%; in assay [6], 40.6%. Further, in assay [7], the inhibition in vivo at 100 mg/kg stood at 52%.

As for `COc1cc2c(cc1OC)C(CC(=O)O)CC2` (configuration not stated), the inhibition in vivo at 100 mg/kg in assay [1] was 44%; in assay [2] it was 26.7%; in assay [3], 20.4%; in assay [4], 23.9%; in assay [5] it was 27.5%; in assay [6] it was 18.8%. In addition, the inhibition in vivo at 100 mg/kg in assay [7] was 24%.

As for `COc1cc2c(cc1OC)C(CC(=O)N(C)C)CC2` (configuration not stated), the inhibition in vivo at 100 mg/kg in assay [1] was 22.6%; in assay [2], 23.3%; in assay [3], 33.3%; in assay [4], 35.9%; in assay [5] it was 34.8%; in assay [6], 25%. Besides, the inhibition in vivo at 100 mg/kg in assay [7] came out at 36%.

`CCCCCNC(=O)CC1CCc2cc(OC)c(OC)cc21` (configuration not stated): the inhibition in vivo at 100 mg/kg in assay [1] is 71.7%; in assay [2] it was 46.7%; in assay [3], 35.2%; in assay [4] it was 40.6%; in assay [5] it was 37.7%; in assay [6] it was 34.4%. Further, the inhibition in vivo at 100 mg/kg in assay [7] was determined as 34%.

With `COc1cc2c(cc1OC)C(CC(=O)N1CCOCC1)CC2` (configuration not stated), the inhibition in vivo at 100 mg/kg in assay [1] is 23.6%; in assay [2], 23.3%; in assay [3] it was 14.8%; in assay [4], 13.3%; in assay [5], 19.6%; in assay [6], 15.6%. Also, in assay [7], the inhibition in vivo at 100 mg/kg was found to be 14%.

Take `CCN(CC)C(=O)CC1CCc2cc(OC)c(OC)cc21` (configuration not stated): the inhibition in vivo at 100 mg/kg was 27.4% in assay [1]; 16.7% in assay [2]; 31.5% in assay [3]; 37.5% in assay [4]; 37.7% in assay [5]; 31.2% in assay [6]. Also, the inhibition in vivo at 100 mg/kg in assay [7] came to 40%.

For the molecule `COc1cc2c(cc1OC)C(CC(=O)NC1CC1)CC2` (configuration not stated), the inhibition in vivo at 100 mg/kg stood at 32.7% in assay [1]; 0% in assay [2]; 11.1% in assay [3]; 17.2% in assay [4]; 18.8% in assay [5]; 21.9% in assay [6]. In addition, in assay [7], the inhibition in vivo at 100 mg/kg came to 14%.

Take `COc1cc2c(cc1OC)C(CC(=O)NCc1ccccc1)CC2` (configuration not stated): the inhibition in vivo at 100 mg/kg in assay [1] stood at 48%; in assay [2] it was 43.3%; in assay [3], 30.6%; in assay [4], 18.8%; in assay [5] it was 14.4%; in assay [6], 18.8%. For the same molecule, in assay [7], the inhibition in vivo at 100 mg/kg was 24%.

As for `CNC(=O)CC1CCc2cc(OC)c(OC)cc21` (configuration not stated), the inhibition in vivo at 100 mg/kg was 21.2% in assay [1]; 33.3% in assay [2]; 24.1% in assay [3]; 29.7% in assay [4]; 29% in assay [5]; 15.6% in assay [6]. The inhibition in vivo at 100 mg/kg in assay [7] amounted to 30%.

`COc1cc2c(cc1OC)C(CC(=O)N1CCCCC1)CC2` (configuration not stated): the inhibition in vivo at 100 mg/kg in assay [1] amounted to 44.7%; in assay [2], 40%; in assay [3], 31.5%; in assay [4] it was 32%; in assay [5], 31.9%; in assay [6] it was 18.8%. Further, the inhibition in vivo at 100 mg/kg in assay [7] amounted to 22%.

On to `CCCCNC(=O)CC1CCc2cc(OC)c(OC)cc21` (configuration not stated), for which the inhibition in vivo at 100 mg/kg in assay [1] turned out to be 39.4%; in assay [2] it was 36.7%; in assay [3], 24.1%; in assay [4] it was 25%; in assay [5], 27.5%; in assay [6], 31.2%. Also, the inhibition in vivo at 100 mg/kg in assay [7] was found to be 24%.

Take `COc1cc2c(cc1OC)C(CC(N)=O)CC2` (configuration not stated): the inhibition in vivo at 100 mg/kg in assay [1] stood at 24.6%; in assay [2] it was 26.7%; in assay [3], 27.8%; in assay [4], 31.2%; in assay [5], 30.4%; in assay [6], 18.8%. Besides, in assay [7], the inhibition in vivo at 100 mg/kg is 31%.

As for `CCNC(=O)CC1CCc2cc(OC)c(OC)cc21` (configuration not stated), the inhibition in vivo at 100 mg/kg in assay [1] is 23.6%; in assay [2] it was 33.3%; in assay [3], 20.4%; in assay [4], 26.6%; in assay [5] it was 26.1%; in assay [6], 15.6%. The inhibition in vivo at 100 mg/kg in assay [7] came out at 26%.

With `COc1cc2c(cc1OC)C(CC(=O)NC(C)(C)C)CC2` (configuration not stated), the inhibition in vivo at 100 mg/kg in assay [1] was 41.8%; in assay [2], 40%; in assay [3], 31.5%; in assay [4], 32.8%; in assay [5], 33.3%; in assay [6] it was 31.2%. Moreover, the inhibition in vivo at 100 mg/kg in assay [7] came out at 32%.
